Reference: ChEMBL document CHEMBL3813684, “A Prospective Virtual Screening Study: Enriching Hit Rates and Designing Focus Libraries To Find Inhibitors of PI3Kδ and PI3Kγ” (J Med Chem, 2016)

Target: Phosphatidylinositol 4,5-bisphosphate 3-kinase catalytic subunit gamma isoform (Homo sapiens, UniProt P48736)
Experiment: Inhibition of human PI3Kgamma using PIP2 as substrate by HTRF assay in presence of biotin-PIP3
In short: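 HTRF enzyme assay: PI3Kγ added to mix of ATP, MgCl2 and PIP2 substrate (apparent Km 200 µM ATP, 15 µM PIP2). PIP3 product read by displacement of biotin-PIP3 from Eu-anti-GST antibody/GST-GRP1 PH domain/biotin-PIP3/streptavidin-APC complex. Primary screen at 10 µM, hits >2 SD from mean; confirmation in triplicate at 10 µM; dose response as pIC50.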

Sequence of Phosphatidylinositol 4,5-bisphosphate 3-kinase catalytic subunit gamma isoform (P48736 whole entry, canonical isoform): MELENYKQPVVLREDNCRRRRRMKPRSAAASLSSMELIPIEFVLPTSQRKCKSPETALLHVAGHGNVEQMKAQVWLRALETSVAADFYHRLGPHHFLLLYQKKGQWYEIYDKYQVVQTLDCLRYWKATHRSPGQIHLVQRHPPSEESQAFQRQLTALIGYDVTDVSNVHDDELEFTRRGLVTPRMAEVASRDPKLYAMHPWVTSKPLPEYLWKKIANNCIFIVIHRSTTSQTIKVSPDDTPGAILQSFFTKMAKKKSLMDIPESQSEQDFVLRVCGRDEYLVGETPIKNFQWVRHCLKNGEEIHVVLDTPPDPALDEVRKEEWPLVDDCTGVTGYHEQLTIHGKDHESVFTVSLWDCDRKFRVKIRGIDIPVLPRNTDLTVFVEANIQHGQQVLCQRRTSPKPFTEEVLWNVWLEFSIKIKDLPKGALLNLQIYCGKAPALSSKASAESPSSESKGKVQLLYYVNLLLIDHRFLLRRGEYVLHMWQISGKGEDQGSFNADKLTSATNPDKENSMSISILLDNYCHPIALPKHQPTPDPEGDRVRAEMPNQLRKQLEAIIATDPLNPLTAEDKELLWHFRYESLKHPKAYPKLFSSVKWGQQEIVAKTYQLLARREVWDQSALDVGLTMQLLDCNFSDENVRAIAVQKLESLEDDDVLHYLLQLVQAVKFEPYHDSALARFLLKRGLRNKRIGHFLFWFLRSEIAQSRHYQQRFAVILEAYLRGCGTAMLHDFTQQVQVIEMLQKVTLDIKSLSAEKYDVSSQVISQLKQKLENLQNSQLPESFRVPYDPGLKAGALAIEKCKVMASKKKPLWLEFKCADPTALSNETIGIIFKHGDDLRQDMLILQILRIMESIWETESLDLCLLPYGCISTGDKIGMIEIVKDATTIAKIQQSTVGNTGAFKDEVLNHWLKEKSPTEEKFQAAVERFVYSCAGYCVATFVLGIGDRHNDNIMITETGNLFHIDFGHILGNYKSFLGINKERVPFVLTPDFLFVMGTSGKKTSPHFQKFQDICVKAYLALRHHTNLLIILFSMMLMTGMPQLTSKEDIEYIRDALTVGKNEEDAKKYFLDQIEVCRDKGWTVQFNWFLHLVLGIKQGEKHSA

Row | SMILES | IC50 [µM]
1 | FC(F)(F)c1cc(Nc2nc3ccccc3s2)cc(C(F)(F)F)c1 | 5.5
2 | COc1cc(Nc2ccn3ncc(-c4cccc(C(N)=O)c4)c3n2)cc(OC)c1OC | 6.17
3 | COc1cncc(-c2cnn3ccc(NC4CCC(O)CC4)nc23)c1 (stereo unspecified) | 5.75

Other lines, results leading:

Row | IC50 [µM] | SMILES
4 | 2.4 | COc1cc(-c2cnn3ccc(Nc4ccc(C(C)C)cc4)nc23)ccc1O
5 | 6.92 | COc1cc(-c2cnc3ccc(NCc4ccco4)nn23)ccc1O

Target: PI3-kinase p110-delta/p85-alpha (Homo sapiens, UniProt O00329)
Experiment: Inhibition of human full length recombinant His-tagged PIK3CD/PIK3R1 expressed in baculovirus expression system after 60 mins by LanthaScreen Eu binding assay in presence of kinase tracer 314
In short: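 Binding displacement in 50 mM HEPES pH 7.5, 10 mM MgCl2, 1 mM EGTA, 0.01% Brij-35. Enzyme 0.5 nM with Eu-anti-GST antibody 2 nM added to pre-spotted compound, then tracer 314 10 nM (all final). Controls omit enzyme. 60 min at room temperature; TR-FRET read at excitation 320 nm, emission 615/665 nm. Results as pIC50.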

Sequence of PI3-kinase p110-delta/p85-alpha (P27986 whole entry): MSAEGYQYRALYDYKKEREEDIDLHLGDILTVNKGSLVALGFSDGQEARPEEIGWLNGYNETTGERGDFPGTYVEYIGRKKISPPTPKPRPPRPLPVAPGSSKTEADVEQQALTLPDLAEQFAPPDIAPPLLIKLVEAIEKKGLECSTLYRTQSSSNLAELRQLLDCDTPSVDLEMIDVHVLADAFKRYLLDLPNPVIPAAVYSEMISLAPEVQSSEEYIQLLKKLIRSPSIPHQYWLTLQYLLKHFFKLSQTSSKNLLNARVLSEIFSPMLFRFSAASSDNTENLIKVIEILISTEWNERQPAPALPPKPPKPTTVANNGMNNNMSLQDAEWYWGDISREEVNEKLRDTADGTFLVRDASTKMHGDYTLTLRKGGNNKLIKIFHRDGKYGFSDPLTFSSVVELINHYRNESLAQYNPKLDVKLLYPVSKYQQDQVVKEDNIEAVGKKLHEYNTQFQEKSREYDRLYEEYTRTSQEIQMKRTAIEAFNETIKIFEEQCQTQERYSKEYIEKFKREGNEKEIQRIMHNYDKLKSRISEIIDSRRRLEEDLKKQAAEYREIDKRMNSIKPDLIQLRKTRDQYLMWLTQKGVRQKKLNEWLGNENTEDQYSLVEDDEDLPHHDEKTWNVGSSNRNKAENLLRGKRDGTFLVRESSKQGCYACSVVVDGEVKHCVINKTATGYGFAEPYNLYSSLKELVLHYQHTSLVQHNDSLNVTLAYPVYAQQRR
Sequence of PI3-kinase p110-delta/p85-alpha (O00329 whole entry): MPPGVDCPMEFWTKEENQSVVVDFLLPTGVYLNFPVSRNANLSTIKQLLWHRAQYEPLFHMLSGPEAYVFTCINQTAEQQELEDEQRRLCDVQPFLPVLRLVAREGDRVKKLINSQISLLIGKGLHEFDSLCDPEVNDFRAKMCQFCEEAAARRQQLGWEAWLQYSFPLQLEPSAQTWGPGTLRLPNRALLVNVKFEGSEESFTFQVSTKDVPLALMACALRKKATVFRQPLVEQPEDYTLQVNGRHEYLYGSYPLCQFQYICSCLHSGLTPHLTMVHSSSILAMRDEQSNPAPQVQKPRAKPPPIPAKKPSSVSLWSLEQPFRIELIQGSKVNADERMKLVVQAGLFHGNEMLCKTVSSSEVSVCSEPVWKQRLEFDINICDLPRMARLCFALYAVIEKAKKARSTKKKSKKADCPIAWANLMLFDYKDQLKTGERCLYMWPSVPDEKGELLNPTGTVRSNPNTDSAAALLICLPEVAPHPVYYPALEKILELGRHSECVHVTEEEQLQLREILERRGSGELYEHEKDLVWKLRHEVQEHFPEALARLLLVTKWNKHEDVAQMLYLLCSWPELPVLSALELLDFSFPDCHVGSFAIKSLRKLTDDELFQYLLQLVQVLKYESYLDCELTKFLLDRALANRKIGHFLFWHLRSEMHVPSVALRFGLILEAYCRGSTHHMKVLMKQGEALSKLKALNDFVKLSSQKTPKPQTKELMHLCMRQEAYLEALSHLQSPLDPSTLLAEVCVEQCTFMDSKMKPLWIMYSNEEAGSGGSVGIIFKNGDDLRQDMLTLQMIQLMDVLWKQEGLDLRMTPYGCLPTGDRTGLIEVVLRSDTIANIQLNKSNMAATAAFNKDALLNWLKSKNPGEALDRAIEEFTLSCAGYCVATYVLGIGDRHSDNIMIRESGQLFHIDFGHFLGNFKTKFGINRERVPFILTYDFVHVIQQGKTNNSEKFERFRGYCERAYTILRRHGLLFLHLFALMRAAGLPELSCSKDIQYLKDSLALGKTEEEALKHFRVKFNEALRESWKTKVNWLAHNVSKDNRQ

Row | SMILES | IC50 [µM]
6 | CN(Cc1ccccc1)c1ncnc2ccc(Br)cc12 | 6.92
7 | Cc1nc2ccc(Cl)cn2c1-c1ccnc(N)n1 | 2.57
8 | Cn1ccc2cc(-c3cnc4cnc(-c5cccc(C(N)=O)c5)cn34)ccc21 | 0.427
9 | O=C(C1CC=CCC1)N1CCCC(c2n[nH]c3ncccc23)C1 (stereo unspecified) | 8.51
10 | c1cncc(CCNc2ccc3ncc(-c4cc5ccccc5s4)n3n2)c1 | 6.46
11 | Clc1ccc2ncnc(NCCCc3ccccc3)c2c1 | 3.16
12 | CN1CCC(NCc2ccc(Nc3ncc4cnn([C@H]5C[C@@H]6CC[C@H]5C6)c4n3)cc2)CC1 | 0.339
13 | Cc1nn(-c2ccccc2)c2c1-c1nc(N)ncc1CC2 | 8.13

Next, values leading:

Row | IC50 [µM] | SMILES
14 | 3.8 | c1ccc(CSc2nc(N3CCOCC3)c3sccc3n2)cc1
15 | 2.45 | NC(=O)c1nc(-c2ccc3ncccc3c2)nc2c1[nH]c(=O)n2CCc1ccccc1
16 | 5.5 | Clc1ccc2ncnc(NCCOc3ccccc3)c2c1
